Assay results from ChEMBL document CHEMBL1142179, “Association of fluconazole area under the concentration-time curve/MIC and dose/MIC ratios with mortality in nonneutropenic patients with candidemia” (2007).
In brackets after ≈: the same amount, converted by molar mass.

Columns and labels:
Type in all cases: functional
Candida [1] = assay: Ratio of weight normalized daily dose in non-surviving candidemia patient to MIC at 24 hrs against Candida species
In short: (§1)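 MICs for patient Candida blood isolates were measured by CLSI M27-A2 microdilution in RPMI 1640-2% dextrose with 0.165 M MOPS, pH 7.0. Fluconazole was tested at 0.5–256 μg/ml in doubling dilutions, incubated at 35°C, and read at 24 h and 48 h by marked turbidity reduction. The fluconazole dose in mg/kg body weight was divided by the 24-h or 48-h MIC.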

Candida [2] = assay: Ratio of weight normalized daily dose in surviving candidemia patient to MIC at 48 hrs against Candida species; in short: as §1
Homo sapiens [3] = species on record: Homo sapiens; assay: Ratio of weight normalized daily dose in non-surviving candidemia patient to MIC at 48 hrs against Candida species; in short: as §1
Candida tropicalis [4] = assay: Antimicrobial activity against Candida tropicalis at 24 hrs
In short: (§2)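 Bloodstream isolates from hospitalized candidemia patients, stored at −70°C and subcultured overnight on Sabouraud dextrose agar. Tested by CLSI M27-A2 broth microdilution in RPMI 1640-2% dextrose with 0.165 M MOPS, pH 7.0. Fluconazole was given as serial doubling dilutions from 0.5 to 256.0 μg/ml. Inoculum was a 0.5 McFarland suspension diluted to 2×. Plates were incubated at 35°C. MIC was read at 24 and 48 h as a marked reduction in turbidity, with ATCC 6258 and ATCC 22019 as QC strains.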

Clavispora lusitaniae [5] = assay: Antimicrobial activity against Candida lusitaniae at 24 hrs; in short: as §2
Candida albicans [6] = assay: Ratio of AUC in candidemia patient to MIC against Candida albicans
In short: (§3)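 Bloodstream Candida isolates came from hospitalized adults treated with fluconazole. MICs were measured by CLSI M27-A2 broth microdilution in RPMI 1640-2% dextrose with 0.165 M MOPS, pH 7.0. Fluconazole was tested in doubling dilutions of 0.5–256 μg/ml at 35°C, read at 24 and 48 h as a marked drop in turbidity. AUC is the individual dose divided by clearance estimated from creatinine clearance. The ratio is AUC divided by the 24- or 48-h MIC.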

Nakaseomyces glabratus [7] = assay: Ratio of AUC in candidemia patient to MIC against Candida glabrata; in short: as §3
Candida parapsilosis [8] = assay: Ratio of AUC in candidemia patient to MIC against Candida parapsilosis; in short: as §3
Candida tropicalis [9] = assay: Ratio of AUC in candidemia patient to MIC against Candida tropicalis; in short: as §3
Clavispora lusitaniae [10] = assay: Ratio of AUC in candidemia patient to MIC against Candida lusitaniae; in short: as §3
Candida albicans [11] = assay: Ratio of weight normalized daily dose in candidemia patient to MIC against Candida albicans
In short: (§4)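 Fluconazole daily dose (mg/kg) of each nonneutropenic candidemia patient divided by the MIC of their bloodstream isolate. MIC by CLSI M27-A2 broth microdilution in RPMI 1640-2% dextrose, 0.165 M MOPS, pH 7.0. Serial doubling dilutions ran 0.5–256.0 μg/ml. Inoculum was a 0.5 McFarland suspension diluted to 2×. Incubated at 35°C; MIC read at 24 and 48 h as marked turbidity reduction.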

Nakaseomyces glabratus [12] = assay: Ratio of weight normalized daily dose in candidemia patient to MIC against Candida glabrata; in short: as §1
Candida parapsilosis [13] = assay: Ratio of weight normalized daily dose in candidemia patient to MIC against Candida parapsilosis; in short: as §1
Candida tropicalis [14] = assay: Ratio of weight normalized daily dose in candidemia patient to MIC against Candida tropicalis; in short: as §1
Clavispora lusitaniae [15] = assay: Ratio of weight normalized daily dose in candidemia patient to MIC against Candida lusitaniae; in short: as §1
Homo sapiens [16] = species on record: Homo sapiens; assay: Mortality rate in Candida albicans infected candidemia patient
In short: (§5)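 Subjects were adults (≥18 y) hospitalized >48 h before a Candida-positive blood culture, enrolled 2002–2005 at two hospitals, and treated with fluconazole. Patients were excluded if fluconazole started >24 h before culture or >2 days after it. Species was identified by Vitek YBC or API 20C Aux. Mortality is given per infecting species.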

Homo sapiens [17] = species on record: Homo sapiens; assay: Mortality rate in Candida glabrata infected candidemia patient; in short: as §5
Homo sapiens [18] = species on record: Homo sapiens; assay: Mortality rate in Candida parapsilosis infected candidemia patient; in short: as §5
Homo sapiens [19] = species on record: Homo sapiens; assay: Mortality rate in Candida tropicalis infected candidemia patient; in short: as §5
Homo sapiens [20] = species on record: Homo sapiens; assay: Mortality rate in Candida lusitaniae infected candidemia patient; in short: as §5
Homo sapiens [21] = species on record: Homo sapiens; assay: Mortality rate stratified by 24 hrs MIC in susceptible Candida species infected patient
In short: (§6)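 Patients were fluconazole-treated nonneutropenic adults with candidemia. Isolate MICs were obtained by CLSI M27-A2 broth microdilution, read at 24 or 48 h. Patients were grouped by susceptibility breakpoint category. Mortality was compared by chi-square analysis.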

Homo sapiens [22] = species on record: Homo sapiens; assay: Mortality rate stratified by 48 hrs MIC in susceptible Candida species infected patient; in short: as §6
Homo sapiens [23] = species on record: Homo sapiens; assay: Mortality rate stratified by 24 hrs MIC in dose-dependently susceptible Candida species infected patient; in short: as §6
Homo sapiens [24] = species on record: Homo sapiens; assay: Mortality rate stratified by 48 hrs MIC in dose-dependently susceptible Candida species infected patient; in short: as §6
Homo sapiens [25] = species on record: Homo sapiens; assay: Mortality rate stratified by 24 hrs MIC in resistant Candida species infected patient; in short: as §6
Homo sapiens [26] = species on record: Homo sapiens; assay: Mortality rate stratified by 48 hrs MIC in resistant Candida species infected patient; in short: as §6
Candida [27] = assay: Ratio of AUC in surviving candidemia patient to MIC at 24 hrs against Candida species; in short: as §3
Candida [28] = assay: Ratio of AUC in surviving candidemia patient to MIC at 48 hrs against Candida species; in short: as §3
Candida albicans [29] = assay: Antimicrobial activity against Candida albicans at 48 hrs; in short: as §2
Nakaseomyces glabratus [30] = assay: Antimicrobial activity against Candida glabrata at 48 hrs; in short: as §2
Candida parapsilosis [31] = assay: Antimicrobial activity against Candida parapsilosis at 48 hrs; details: Lodderomyces parapsilosis; in short: as §2
Candida tropicalis [32] = assay: Antimicrobial activity against Candida tropicalis at 48 hrs; in short: as §2
Candida albicans [33] = assay: Ratio of weight normalized daily dose in candidemia patient to MIC at 48 hrs against Candida albicans; in short: as §4
Nakaseomyces glabratus [34] = assay: Ratio of weight normalized daily dose in candidemia patient to MIC at 48 hrs against Candida glabrata; in short: as §1
Nakaseomyces glabratus [35] = assay: Ratio of weight normalized daily dose in candidemia patient to MIC at 24 hrs against Candida glabrata; in short: as §1
Candida albicans [36] = assay: Ratio of weight normalized daily dose in candidemia patient to MIC at 24 hrs against Candida albicans; in short: as §4
Candida [37] = assay: Ratio of AUC in non-surviving candidemia patient to MIC at 48 hrs against Candida species; in short: as §3
Clavispora lusitaniae [38] = assay: Antimicrobial activity against Candida lusitaniae at 48 hrs; in short: as §2
Candida [39] = assay: Ratio of weight normalized daily dose in surviving candidemia patient to MIC at 24 hrs against Candida species
In short: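 Weight-normalized fluconazole daily dose (mg/kg) was divided by the isolate MIC read at 24 h (CLSI M27-A2 broth microdilution, 35°C). Ratios were log10-transformed before analysis. Surviving patients were compared with nonsurvivors, with logistic regression used against mortality.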

Candida albicans [40] = assay: Antimicrobial activity against Candida albicans at 24 hrs; in short: as §2
Nakaseomyces glabratus [41] = assay: Antimicrobial activity against Candida glabrata at 24 hrs; in short: as §2
Candida parapsilosis [42] = assay: Antimicrobial activity against Candida parapsilosis at 24 hrs; details: Lodderomyces parapsilosis; in short: as §2

**Q.** Which results are given for `OC(Cn1cncn1)(Cn1cncn1)c1ccc(F)cc1F` [FLUCONAZOLE]?
**A.** Ratio (Candida [1]): 7; Ratio (Candida [2]): 10.7; Ratio (Homo sapiens [3]): 6.1; MIC50 (Candida tropicalis [4]): 1 µg/mL (≈ 3.27 µM); MIC50 (Clavispora lusitaniae [5]): 2 µg/mL (≈ 6.53 µM); RatioAUC/MIC (Candida albicans [6]): 946; RatioAUC/MIC (Nakaseomyces glabratus [7]): 182; RatioAUC/MIC (Candida parapsilosis [8]): 635; RatioAUC/MIC (Candida tropicalis [9]): 657; RatioAUC/MIC (Clavispora lusitaniae [10]): 232; Ratio (Candida albicans [11]): 15.4; Ratio (Nakaseomyces glabratus [12]): 1.9; Ratio (Candida parapsilosis [13]): 10.7; Ratio (Candida tropicalis [14]): 11.4; Ratio (Clavispora lusitaniae [15]): 3.3; Activity (Homo sapiens [16]): 16.3%; Activity (Homo sapiens [17]): 36.4%; Activity (Homo sapiens [18]): 0%; Activity (Homo sapiens [19]): 0%; Activity (Homo sapiens [20]): 33.3%; Activity (Homo sapiens [21]): 18%; Activity (Homo sapiens [22]): 18%; Activity (Homo sapiens [23]): 50%; Activity (Homo sapiens [24]): 50%; Activity (Homo sapiens [25]): 50%; Activity (Homo sapiens [26]): 50%; Ratio (Candida [27]): 775; Ratio (Candida [28]): 614; MIC50 (Candida albicans [29]): 0.5 µg/mL (≈ 1.63 µM); MIC90 (Candida albicans [29]): 8 µg/mL (≈ 26.1 µM); MIC50 (Nakaseomyces glabratus [30]): 0.5 µg/mL (≈ 1.63 µM); MIC90 (Nakaseomyces glabratus [30]): 8 µg/mL (≈ 26.1 µM); MIC50 (Candida parapsilosis [31]): 0.5 µg/mL (≈ 1.63 µM); MIC90 (Candida parapsilosis [31]): 8 µg/mL (≈ 26.1 µM); MIC50 (Candida tropicalis [32]): 0.5 µg/mL (≈ 1.63 µM); MIC90 (Candida tropicalis [32]): 8 µg/mL (≈ 26.1 µM); Ratio (Candida albicans [33]): 13.17; Ratio (Nakaseomyces glabratus [34]): 1.51; Ratio (Nakaseomyces glabratus [35]): 1.88; Ratio (Candida albicans [36]): 15.39; Ratio (Candida [37]): 496; MIC50 (Clavispora lusitaniae [38]): 0.5 µg/mL (≈ 1.63 µM); MIC90 (Clavispora lusitaniae [38]): 8 µg/mL (≈ 26.1 µM); Activity (Candida [39]): 13.3; MIC50 (Candida albicans [40]): 0.25 µg/mL (≈ 0.816 µM); MIC50 (Nakaseomyces glabratus [41]): 4 µg/mL (≈ 13.1 µM); MIC50 (Candida parapsilosis [42]): 1.25 µg/mL (≈ 4.08 µM)
